Measured values published in publication PMC11253873 (RSC Medicinal Chemistry, 2024).
Values after ≈ are worked out from the molar mass of the structure shown. Values joined by “and” are separate entries in the source; they are usually repeats but may differ in a detail not shown here. Equal entries are not always repeated. Where two headings read alike, the source gives them in different places.

Columns and labels:
Mtb H37Rv [1] = settings: cited from earlier work
Pf3D7 parasites [2] = settings: read-out: Pf IC50; P. falciparum parasites; cited from earlier work
Mtb H37Rv [3] = assay: microbe, parasite or virus in culture; format: cell-based, Mycobacterium tuberculosis; settings: for MIC: Mycobacterium tuberculosis, H37RV, 336 h, read-out: Mtb MIC; for Mtb MIC: value in parentheses, Mtb H37Rv, 2 weeks
PfDXR = biological target: T1, PfDXR (Plasmodium falciparum, UniProt Q8IKG4); assay: DXR enzyme inhibition assay; format: biochemical; settings: values in parentheses; compound at 100 μM
T1 sequence (Q8IKG4 73-488): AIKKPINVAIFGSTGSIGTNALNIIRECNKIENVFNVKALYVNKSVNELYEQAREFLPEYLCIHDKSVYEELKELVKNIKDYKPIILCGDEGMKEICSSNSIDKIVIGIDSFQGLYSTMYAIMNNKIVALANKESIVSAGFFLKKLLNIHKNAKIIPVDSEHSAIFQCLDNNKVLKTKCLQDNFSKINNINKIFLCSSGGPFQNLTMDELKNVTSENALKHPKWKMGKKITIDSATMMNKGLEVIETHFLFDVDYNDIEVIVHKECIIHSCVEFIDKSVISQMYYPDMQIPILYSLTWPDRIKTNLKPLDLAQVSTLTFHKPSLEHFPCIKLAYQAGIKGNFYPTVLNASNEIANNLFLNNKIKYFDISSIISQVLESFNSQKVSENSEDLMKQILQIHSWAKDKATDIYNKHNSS

MtbDXR = biological target: T2, MtbDXR (Mycobacterium tuberculosis, UniProt P9WNS1); assay: DXR enzyme inhibition assay; format: biochemical; settings: values in parentheses; compound at 100 μM
T2 sequence (P9WNS1 1-413): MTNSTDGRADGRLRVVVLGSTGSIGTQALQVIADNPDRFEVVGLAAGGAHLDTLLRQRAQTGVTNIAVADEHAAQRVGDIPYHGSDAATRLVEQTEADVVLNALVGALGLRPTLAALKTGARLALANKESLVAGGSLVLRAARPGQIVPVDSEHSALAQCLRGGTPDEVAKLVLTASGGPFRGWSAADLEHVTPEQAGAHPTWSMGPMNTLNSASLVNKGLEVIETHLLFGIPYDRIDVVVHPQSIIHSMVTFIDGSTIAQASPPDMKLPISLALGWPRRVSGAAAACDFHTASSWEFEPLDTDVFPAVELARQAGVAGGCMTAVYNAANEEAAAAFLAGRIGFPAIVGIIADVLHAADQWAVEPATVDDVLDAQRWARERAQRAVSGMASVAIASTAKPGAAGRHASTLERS

Pf3D7 parasites [4] = assay: P. falciparum growth inhibition assay; format: cell-based, Plasmodium falciparum; settings: read-out: Pf IC50, 3 days, PicoGreen DNA content
How it was run: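 Asynchronous cultures of wild-type 3D7 and fosmidomycin-resistant had1 strain E1-C12 are kept at 2% hematocrit in supplemented RPMI-1640 with 0.5% Albumax, under 5% O2/5% CO2/90% N2 at 37 °C. Parasites are diluted to 0.5% parasitemia and exposed to 1.2 nM–492.4 μM test compound from the start. After 3 days, DNA is read with PicoGreen (ex 485/em 528 nm). IC50 comes from a 4-parameter nonlinear fit. Technical duplicates, biological triplicate.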

Compound: O=CN(O)CCCP(=O)(O)O [1(Fos), Fosmidomycin]
- Mtb MIC (Mtb H37Rv [1]): >500 μg mL^−1 and >500 (ref. [34]) μg mL^−1

Compound: CC(=O)N(O)CCCP(=O)(O)O [2(FR), FR900098]
- Mtb MIC (Mtb H37Rv [1]): >500 μg mL^−1 and >500 (ref. [34]) μg mL^−1
- IC50 (Pf3D7 parasites [2]): 511 nM

Compound: CC(=O)N(CCC(c1ccc(Cl)c(Cl)c1)P(=O)(O)O)OCc1ccc2ccccc2c1.N.N (stereo not drawn) [Compound 6c]
- MIC (Mtb H37Rv [3]): 12.5 µg/mL

Compound: CC(=O)N(CCC(c1ccc(Cl)c(Cl)c1)P(=O)(O)O)OCc1ccc(-c2ccc(C(C)C)cc2)cc1.N.N (stereo not drawn) [Compound 6i]
- MIC (Mtb H37Rv [3]): 25 µg/mL

Compound: CC(=O)N(O)CCC(c1ccc(Cl)c(Cl)c1)P(=O)(OCOC(=O)C(C)(C)C)OCOC(=O)C(C)(C)C (stereo not drawn) [Compound 7a, ({[1-(3,4-Dichlorophenyl)-3-(N-hydroxyacetamido)propyl]({[(2,2-dimethylpropanoyl)oxy]methoxy})phosphoryl}oxy)methyl 2,2-dimethylpropanoate]
- MIC (Mtb H37Rv [3]): 4.6 µg/mL (≈ 8.06 µM)

Compound: CC(=O)N(CCC(c1ccc(Cl)c(Cl)c1)P(=O)(OCOC(=O)C(C)(C)C)OCOC(=O)C(C)(C)C)OCc1ccccc1 (stereo not drawn) [Compound 7b, [({3-[N-(Benzyloxy)acetamido]-1-(3,4-dichlorophenyl)propyl}({[(2,2-dimethylpropanoyl)oxy]methoxy})phosphoryl)oxy]methyl 2,2-dimethylpropanoate]
- MIC (Mtb H37Rv [3]): 6.25 µg/mL (≈ 9.46 µM)

Compound: CC(=O)N(CCC(c1ccc(Cl)c(Cl)c1)P(=O)(OCOC(=O)C(C)(C)C)OCOC(=O)C(C)(C)C)OCc1ccc2ccccc2c1 (stereo not drawn) [Compound 7c, ({[1-(3,4-Dichlorophenyl)-3-{N-[(naphthalen-2-yl)methoxy]acetamido}propyl]({[(2,2-dimethylpropanoyl)oxy]methoxy})phosphoryl}oxy)methyl-2,2-dimethylpropanoate]
- MIC (Mtb H37Rv [3]): 6.25 µg/mL (≈ 8.8 µM)

Compound: CC(=O)N(CCC(c1ccc(Cl)c(Cl)c1)P(=O)(OCOC(=O)C(C)(C)C)OCOC(=O)C(C)(C)C)OC(C)c1ccccc1 (stereo not drawn) [Compound 7e, ({[1-(3,4-Dichlorophenyl)-3-[N-(1-phenylethoxy)acetamido]propyl]({[(2,2-dimethylpropanoyl)oxy]methoxy})phosphoryl}oxy) methyl 2,2-dimethylpropanoate]
- MIC (Mtb H37Rv [3]): 9.4 µg/mL and 13.9 µM

Compound: CC(=O)N(CCC(c1ccc(Cl)c(Cl)c1)P(=O)(OCOC(=O)C(C)(C)C)OCOC(=O)C(C)(C)C)OCc1ccc(C(C)C)cc1 (stereo not drawn) [Compound 7f, ({[1-(3,4-Dichlorophenyl)-3-(N-{[4-(propan-2-yl)phenyl]methoxy}acetamido)propyl]({[(2,2-dimethylpropanoyl)oxy]methoxy})phosphoryl}oxy) methyl 2,2-dimethylpropanoate]
- MIC (Mtb H37Rv [3]): 12.5 µg/mL (≈ 17.8 µM)

Compound: CC(=O)N(CCC(c1ccc(Cl)c(Cl)c1)P(=O)(OCOC(=O)C(C)(C)C)OCOC(=O)C(C)(C)C)OCCCCc1ccccc1 (stereo not drawn) [Compound 7g, ({[1-(3,4-Dichlorophenyl)-3-[N-(4-phenylbutoxy)acetamido]propyl]({[(2,2-dimethylpropanoyl)oxy]methoxy})phosphoryl}oxy) methyl 2,2-dimethylpropanoate]
- MIC (Mtb H37Rv [3]): 12.5 µg/mL (≈ 17.8 µM)

Compound: CC(=O)N(CCC(c1ccc(Cl)c(Cl)c1)P(=O)(OCOC(=O)C(C)(C)C)OCOC(=O)C(C)(C)C)OCc1ccc(Br)cc1 (stereo not drawn) [Compound 7h, {[(3-{N-[(4-Bromophenyl)methoxy]acetamido}-1-(3,4-dichlorophenyl)propyl)({[(2,2-dimethylpropanoyl)oxy]methoxy})phosphoryl]oxy}methyl 2,2-dimethylpropanoate]
- MIC (Mtb H37Rv [3]): 6.25 µg/mL (≈ 8.45 µM)

Compound: CC(=O)N(CCC(c1ccc(Cl)c(Cl)c1)P(=O)(OCOC(=O)C(C)(C)C)OCOC(=O)C(C)(C)C)OCc1ccc(-c2ccc(C(C)C)cc2)cc1 (stereo not drawn) [Compound 7i, ({[1-(3,4-Dichlorophenyl)-3-(N-{[4′-(propan-2-yl)-[1,1′-biphenyl]-4-yl]methoxy}acetamido)propyl]({[(2,2-dimethylpropanoyl)oxy]methoxy})phosphoryl}oxy)methyl 2,2-dimethylpropanoate]
- MIC (Mtb H37Rv [3]): > 100 µg/mL

Compound: CC(=O)N(CCC(c1ccc(Cl)c(Cl)c1)P(=O)(OCOC(=O)C(C)(C)C)OCOC(=O)C(C)(C)C)OC(C)c1ccc(Cl)cc1 (stereo not drawn) [Compound 7j, ({[1-(3,4-Dichlorophenyl)-3-{N-[1-(4-chlorophenyl)ethoxy]acetamido}propyl]({[(2,2-dimethylpropanoyl)oxy]methoxy})phosphoryl}oxy)methyl 2,2-dimethylpropanoate]
- MIC (Mtb H37Rv [3]): 9.4 µg/mL (≈ 13.3 µM)

Compound: CC(=O)N(CCC(c1ccc(Cl)c(Cl)c1)P(=O)(OCOC(=O)C(C)(C)C)OCOC(=O)C(C)(C)C)OC(C)c1ccc(C)cc1 (stereo not drawn) [Compound 7k, ({[1-(3,4-Dichlorophenyl)-3-{N-[1-(4-methylphenyl)ethoxy]acetamido}propyl]({[(2,2-dimethylpropanoyl)oxy]methoxy})phosphoryl}oxy)methyl 2,2-dimethylpropanoate]
- MIC (Mtb H37Rv [3]): 12.5 µg/mL (≈ 18.2 µM)

Compound: CC(=O)N(CCC(c1ccc(Cl)c(Cl)c1)P(=O)(OCOC(=O)C(C)(C)C)OCOC(=O)C(C)(C)C)OC(C)c1ccc(C(F)(F)F)cc1 (stereo not drawn) [Compound 7m, ({[1-(3,4-Dichlorophenyl)-3-{N-[1-(4-trifluoromethylphenyl)ethoxy]acetamido}propyl]({[(2,2-dimethylpropanoyl)oxy]methoxy})phosphoryl}oxy)methyl 2,2-dimethylpropanoate]
- MIC (Mtb H37Rv [3]): > 100 µg/mL

Compound: CC(=O)N(CCC(c1ccc(Cl)c(Cl)c1)P(=O)(OCOC(=O)C(C)(C)C)OCOC(=O)C(C)(C)C)OC(C)c1ccc(F)cc1 (stereo not drawn) [Compound 7n, ({[1-(3,4-Dichlorophenyl)-3-{N-[1-(4-fluorophenyl)ethoxy]acetamido}propyl]({[(2,2-dimethylpropanoyl)oxy]methoxy})phosphoryl}oxy)methyl 2,2-dimethylpropanoate]
- MIC (Mtb H37Rv [3]): 4.6 µg/mL (≈ 6.64 µM)

Compound: Diammonium (3-{N-[(4-bromophenyl) methoxy] acetamido}-1-(3,4-dichlorophenyl) propyl) phosphonate [Compound 6h]
- Mtb MIC (Mtb H37Rv [3]): > 92 µM
- Pf DXR percent remaining enzyme activity at 100 μM (PfDXR): (53.07) percent
- Mtb DXR percent remaining enzyme activity at 100 μM (MtbDXR): (72.30) percent
- IC50 (Pf3D7 parasites [4]): 67.8 ± 3.57 µM

Compound: Diammonium [1-(3,4-dichlorophenyl)-3-[N-(4-phenylbutoxy)acetamido]propyl] phosphonate [Compound 6g]
- Mtb MIC (Mtb H37Rv [3]): 3.1 µM
- Pf DXR percent remaining enzyme activity at 100 μM (PfDXR): (25.64) percent
- Mtb DXR percent remaining enzyme activity at 100 μM (MtbDXR): (99.10) percent
- IC50 (Pf3D7 parasites [4]): 63.3 ± 16.7 µM

Compound: Diammonium [3-{acetyl[1-(4-trifluoromethylphenyl)ethoxy]amino}-1-(3,4-dichlorophenyl)propyl] phosphonate [Compound 6m]
- Mtb MIC (Mtb H37Rv [3]): > 91 µM
- Pf DXR percent remaining enzyme activity at 100 μM (PfDXR): (74.69) percent
- Mtb DXR percent remaining enzyme activity at 100 μM (MtbDXR): (59.60) percent
- IC50 (Pf3D7 parasites [4]): 79.2 ± 12.1 µM

Compound: Diammonium {3-[N-(benzyloxy)acetamido]-1-(3,4-dichlorophenyl)propyl} phosphonate [Compound 6b]
- Mtb MIC (Mtb H37Rv [3]): > 214 µM
- Pf DXR percent remaining enzyme activity at 100 μM (PfDXR): (26.66) percent
- Mtb DXR percent remaining enzyme activity at 100 μM (MtbDXR): (34.20) percent
- IC50 (Pf3D7 parasites [4]): 31.5 ± 7.85 µM

Compound: Diammonium {3-[N-({[1,1′-biphenyl]-4-yl}methoxy)acetamido]-1-(3,4-dichlorophenyl) propyl} phosphonate [Compound 6d]
- Mtb MIC (Mtb H37Rv [3]): 23.1 µM
- Pf DXR percent remaining enzyme activity at 100 μM (PfDXR): (26.97) percent
- Mtb DXR percent remaining enzyme activity at 100 μM (MtbDXR): (93.90) percent
- IC50 (Pf3D7 parasites [4]): 86.4 ± 10.1 µM

Compound: [({3-[N-({[1,1′-Biphenyl]-4-yl}methoxy)acetamido]-1-(3,4-dichlorophenyl)propyl}({[(2,2-dimethylpropanoyl)oxy] methoxy}) phosphoryl)oxy] methyl-2,2-dimethylpropanoate [Compound 7d]
- Mtb MIC (Mtb H37Rv [3]): 17.0 µM
- IC50 (Pf3D7 parasites [4]): 8.78 ± 0.92 µM
